{"data": "Results of several laboratories", "note": "Lines come from different studies, so protocols differ."}
{"Compound": "CCCCNC(=O)c1c(N)sc2c1CCN(CC)C2", "tested on": "Mycobacterium tuberculosis", "assay": "microbial growth, resazurin", "system": "H37RV", "conditions": "7 days", "endpoint": "MIC", "value": "> 300 µM"}
{"Compound": "COc1ccc(NC(=O)c2c(Nc3ccccc3)sc(C(=O)NN=Cc3ccc(Cl)cc3)c2NC(C)=O)cc1", "tested on": "HepG2", "assay": "cell growth or viability, SRB", "conditions": "0.1 µM, 48 h", "endpoint": "viability", "value": "92.3%"}
{"Compound": "Fc1cccc(F)c1-c1nc(N2CCC(c3ccccn3)C2)c2ccccc2n1 (centres unmarked)", "tested on": "Trypanosoma cruzi", "assay": "parasite growth, imaging", "system": "U2OS", "conditions": "intracellular, amastigote", "endpoint": "IC50", "value": "9.7 µM"}
{"Compound": "Cc1ccc(CNC(=O)c2c(N)sc3c2CCCC3)cc1", "tested on": "Mycobacterium tuberculosis", "assay": "microbial growth, resazurin", "system": "H37RV", "endpoint": "MIC", "value": "333 µM"}
{"Compound": "CCOC(=O)c1ccc(-n2c(C)cc(C)c(C#N)c2=O)cc1", "tested on": "HepG2", "assay": "cell growth or viability, MTT", "conditions": "12.5 µM, 24 h", "endpoint": "viability", "value": "76.1%"}
{"Compound": "COc1ccc(NC(=O)c2c(Nc3ccccc3)sc(C#N)c2NC(=O)CNc2ccccc2)cc1", "tested on": "HepG2", "assay": "cell growth or viability, SRB", "conditions": "1 µM, 48 h", "endpoint": "viability", "value": "88.6%"}
{"Compound": "Nc1sc(-c2ccccc2)cc1C(=O)NC12CC3CC(CC(C3)C1)C2", "tested on": "Mycobacterium tuberculosis", "assay": "microbial growth, resazurin", "system": "H37RV", "endpoint": "MIC", "value": "> 200 µM"}
{"Compound": "OC1(c2ccccc2)CCN(c2nc(-c3ccccn3)nc3ccccc23)C1 (centres unmarked)", "tested on": "Trypanosoma cruzi", "assay": "parasite growth, imaging", "system": "U2OS", "conditions": "intracellular, amastigote", "endpoint": "IC50", "value": "3.51 µM"}
{"Compound": "COc1ccc(NCC(=O)Nc2c(C#N)sc(Nc3ccccc3)c2C(=O)Nc2ccc(OC)cc2)cc1", "tested on": "HepG2", "assay": "cell growth or viability, SRB", "conditions": "10 nM, 48 h", "endpoint": "viability", "value": "91.1%"}
{"Compound": "c1ccc(C2CCN(c3nc(-c4cnn5cccnc45)nc4ccccc34)C2)nc1 (centres unmarked)", "tested on": "Trypanosoma cruzi", "assay": "parasite growth, imaging", "system": "U2OS", "conditions": "intracellular, amastigote", "endpoint": "IC50", "value": "1.11 µM"}
{"Compound": "CCOC(=O)c1ccc(-n2c(C)cc(/C=C/c3ccc(OCC)cc3)c(C#N)c2=O)cc1", "tested on": "HepG2", "assay": "cell growth or viability, MTT", "conditions": "25 µM, 24 h", "endpoint": "viability", "value": "72%"}
{"Compound": "CCN1CCc2c(sc(NC(=O)c3cc(C(F)(F)F)cc(C(F)(F)F)c3)c2C(=O)NCc2ccc(C)cc2)C1", "tested on": "Mycobacterium tuberculosis", "assay": "microbial growth, resazurin", "system": "H37RV", "endpoint": "MIC", "value": "350 µM"}
{"Compound": "COc1ccc(NC(=O)c2c(Nc3ccccc3)sc(C#N)c2NC(=O)CNc2ccc(Cl)cc2)cc1", "tested on": "HepG2", "assay": "cell growth or viability, SRB", "conditions": "1 nM, 48 h", "endpoint": "viability", "value": "99.1%"}
{"Compound": "Fc1cccc(Nc2nc(-c3ccccn3)nc3ccccc23)c1", "tested on": "Trypanosoma cruzi", "assay": "parasite growth, imaging", "system": "U2OS", "conditions": "intracellular, amastigote", "endpoint": "IC50", "value": "1.5 µM"}
